In ChEMBL document CHEMBL4396869, “Design and Synthesis of Selective Phosphodiesterase 4D (PDE4D) Allosteric Inhibitors for the Treatment of Fragile X Syndrome and Other Brain Disorders” (J Med Chem, 2019):
Calls of active or inactive are those of the source. The calls are words filed in the database; no cut-off is given here.

Tests used:
Mus musculus = assay: Memory enhancement effect in ICR mouse assessed as improvement in novel object discrimination at 0.3 to 30 mg/kg, po administered via gavage measured for 5 mins by open field test; assay type: functional, organism-based
Outline: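 Male ICR mice (25–30 g), dosed by oral gavage in 5% DMSO, 5% Solutol in PBS. Three phases in an open field box: 10 min habituation on day 1, 5 min training with identical objects on day 2, 5 min test with familiar and novel objects on day 3 (24 h delay). Exploration times recorded; discrimination index d2 = (b − a)/(a + b).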

[1] = Stability in dog liver microsomes assessed as parent compound remaining at 1 uM measured after 30 mins by LC-MS/MS analysis; assay type: ADME, Canis lupus familiaris, Microsome; conditions: read-out: Stability
Outline: (§1)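 Liver microsome stability run by a contract lab using standard protocols. Parent compound remaining measured after 30 min incubation.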

[2] = Stability in mouse liver microsomes assessed as parent compound remaining at 1 uM measured after 30 mins by LC-MS/MS analysis; assay type: ADME, Microsome; conditions: read-out: Stability; outline: as §1
[3] = Permeability across apical to basal side in MDCK-MDR1 cells; assay type: ADME, cell-based, Canis lupus familiaris; conditions: dog
Outline: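 Cellular permeability in MDCK-MDR1 cells, apical-to-basal and basal-to-apical, run by a contract lab using standard protocols. Efflux ratio taken as B-A/A-B.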

[4] = Protein binding in human plasma; assay type: ADME, cell-free; conditions: read-out: PPB
[5] = Protein binding in dog plasma; assay type: ADME, cell-free, Canis lupus familiaris; conditions: read-out: PPB
[6] = Protein binding in rat plasma; assay type: ADME, cell-free; conditions: read-out: PPB
[7] = Protein binding in mouse plasma; assay type: ADME, cell-free; conditions: read-out: PPB
Cytochrome P450 3A4 = Cytochrome P450 3A4 (Homo sapiens, UniProt P08684); assay: Inhibition of CYP3A4 (unknown origin) by fluorescence-based assay; assay type: ADME
Outline: (§2)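 CYP inhibition run with a fluorescent substrate by a contract laboratory under standard protocols; IC50 reported.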

Cytochrome P450 2C19 = Cytochrome P450 2C19 (Homo sapiens, UniProt P33261); assay: Inhibition of […] (unknown origin) by fluorescence-based assay; assay type: ADME; outline: as §2
Cytochrome P450 2D6 = Cytochrome P450 2D6 (Homo sapiens, UniProt P10635); assay: Inhibition of CYP2D6 (unknown origin) by fluorescence-based assay; assay type: ADME; outline: as §2
Cytochrome P450 2C9 = Cytochrome P450 2C9 (Homo sapiens, UniProt P11712); assay: Inhibition of CYP2C9 (unknown origin) by fluorescence-based assay; assay type: ADME; outline: as §2
[8] = biological target: 3',5'-cyclic-AMP phosphodiesterase 4D (Homo sapiens, UniProt Q08499); assay: Inhibition of recombinant human His6-tagged PDE4D2 expressed in baculovirus infected Sf9 insect cells using cAMP as substrate preincubated for 5 to 10 mins followed by substrate addition and measured for 10 mins by yeast myokinase/pyruvate kinase/lactate dehydrogenase-coupled fluorescence assay relative to control; conditions: sf9, 10 min
[9] = Aqueous kinetic solubility of the compound in pH 7.4 PBS buffer at 100 uM measured after 1 hr; assay type: physicochemical; conditions: pH 7.4, 1 h
[10] = Oral bioavailability in C57Bl6 mouse; assay type: ADME, organism-based; conditions: in vivo
[11] = Cmax in ICR mouse at 0.3 mg/kg, po; assay type: ADME, organism-based; design: dose 0.3 mg/kg, route oral; conditions: in vivo
[12] = Oral bioavailability in dog; assay type: ADME, organism-based, Canis lupus familiaris; conditions: in vivo
[13] = Toxicity in rat assessed as effect on CNS up to 60 mg/kg, po; assay type: organism-based; conditions: in vivo
[14] = Cardiovascular toxicity in dog at 100 mg/kg, po; assay type: organism-based, Canis lupus familiaris; conditions: in vivo
[15] = Toxicity in rat assessed as weight loss at 100 mg/kg, po; assay type: organism-based; conditions: in vivo
[16] = Toxicity in dog assessed as emesis at 100 mg/kg, po; assay type: organism-based, Canis lupus familiaris; conditions: in vivo
[17] = Toxicity in dog assessed as tremor at 100 mg/kg, po; assay type: organism-based, Canis lupus familiaris; conditions: in vivo
[18] = Vascular toxicity in rat measured for 28 days; conditions: in vivo, 672 h
[19] = Vascular toxicity in dog during 90 days study by microscopic analysis; design: species or system Canis lupus familiaris; conditions: in vivo, 2160 h
[20] = Vascular toxicity in rat during 28 days study by microscopic analysis; conditions: in vivo, 672 h
Cynomolgus monkey = assay: Induction of emesis in cynomolgus monkey up to 50 mg/kg, po; assay type: organism-based, Macaca fascicularis; conditions: in vivo
[21] = biological target: cGMP-inhibited 3',5'-cyclic phosphodiesterase 3B (Homo sapiens, UniProt Q13370); assay: Inhibition of recombinant N-terminal GST-tagged human PDE3B (592-end residues) expressed in baculovirus infected Sf9 cells using FAM-cAMP as substrate incubated for 60 mins by fluorescence assay; conditions: sf9, 1 h
[22] = biological target: T1, 3',5'-cyclic-AMP phosphodiesterase 4A (Homo sapiens, UniProt P27815); assay: Inhibition of recombinant N-terminal GST-tagged human PDE4A10 (2 to 825 residues) expressed in baculovirus infected Sf9 cells using FAM-cAMP as substrate incubated for 60 mins by fluorescence assay; conditions: sf9, 1 h
[23] = biological target: T1, 3',5'-cyclic-AMP phosphodiesterase 4A; assay: Inhibition of recombinant N-terminal GST tagged human PDE4A4B (2 to end residues) expressed in Sf9 cells using FAM-cAMP as substrate incubated for 60 mins by fluorescence assay; conditions: sf9, 1 h
[24] = biological target: 3',5'-cyclic-AMP phosphodiesterase 4B (Homo sapiens, UniProt Q07343); assay: Inhibition of recombinant human N-terminal GST-tagged PDE4B3 (2 to 721 residues) expressed in baculovirus infected Sf9 cells using FAM-cAMP as substrate incubated for 60 mins by fluorescence assay; conditions: sf9, 1 h
[25] = biological target: 3',5'-cyclic-AMP phosphodiesterase 4C (Homo sapiens, UniProt Q08493); assay: Inhibition of recombinant human full length N-terminal GST-tagged PDE4C1 expressed in baculovirus infected Sf9 cells using FAM-cAMP as substrate incubated for 60 mins by fluorescence assay; conditions: sf9, 1 h
[26] = Inhibition of recombinant human N-terminal GST-tagged PDE4D7 (2 to 748 residues) expressed in baculovirus infected Sf9 cells using FAM-cAMP as substrate incubated for 60 mins by fluorescence assay; conditions: sf9, 1 h
[27] = biological target: High affinity cAMP-specific and IBMX-insensitive 3',5'-cyclic phosphodiesterase 8A (Homo sapiens, UniProt O60658); assay: Inhibition of recombinant human full length N-terminal GST-tagged PDE8A1 expressed in baculovirus infected Sf9 cells using FAM-cAMP as substrate incubated for 60 mins by fluorescence assay; conditions: sf9, 1 h
[28] = biological target: High affinity cGMP-specific 3',5'-cyclic phosphodiesterase 9A (Homo sapiens, UniProt O76083); assay: Inhibition of recombinant human full length N-terminal GST-tagged PDE9A2 expressed in baculovirus infected Sf9 cells using FAM-cGMP as substrate incubated for 60 mins by fluorescence assay; conditions: sf9, 1 h
[29] = biological target: T2, cAMP and cAMP-inhibited cGMP 3',5'-cyclic phosphodiesterase 10A (Homo sapiens, UniProt Q9Y233); assay: Inhibition of recombinant human N-terminal GST-tagged PDE10A1 (2 to 789 residues) expressed in baculovirus infected Sf9 cells using FAM-cAMP as substrate incubated for 60 mins by fluorescence assay; conditions: sf9, 1 h
[30] = biological target: T2, cAMP and cAMP-inhibited cGMP 3',5'-cyclic phosphodiesterase 10A; assay: Inhibition of recombinant human full length N-terminal GST-tagged PDE10A2 expressed in baculovirus infected Sf9 cells using FAM-cAMP as substrate incubated for 60 mins by fluorescence assay; conditions: sf9, 1 h
[31] = biological target: Dual 3',5'-cyclic-AMP and -GMP phosphodiesterase 11A (Homo sapiens, UniProt Q9HCR9); assay: Inhibition of recombinant human full length N-terminal GST-tagged PDE11A expressed in baculovirus infected Sf9 cells using FAM-cAMP as substrate incubated for 60 mins by fluorescence assay; conditions: sf9, 1 h

T2 sequence (Q9Y233 whole entry, the tested form may be a part): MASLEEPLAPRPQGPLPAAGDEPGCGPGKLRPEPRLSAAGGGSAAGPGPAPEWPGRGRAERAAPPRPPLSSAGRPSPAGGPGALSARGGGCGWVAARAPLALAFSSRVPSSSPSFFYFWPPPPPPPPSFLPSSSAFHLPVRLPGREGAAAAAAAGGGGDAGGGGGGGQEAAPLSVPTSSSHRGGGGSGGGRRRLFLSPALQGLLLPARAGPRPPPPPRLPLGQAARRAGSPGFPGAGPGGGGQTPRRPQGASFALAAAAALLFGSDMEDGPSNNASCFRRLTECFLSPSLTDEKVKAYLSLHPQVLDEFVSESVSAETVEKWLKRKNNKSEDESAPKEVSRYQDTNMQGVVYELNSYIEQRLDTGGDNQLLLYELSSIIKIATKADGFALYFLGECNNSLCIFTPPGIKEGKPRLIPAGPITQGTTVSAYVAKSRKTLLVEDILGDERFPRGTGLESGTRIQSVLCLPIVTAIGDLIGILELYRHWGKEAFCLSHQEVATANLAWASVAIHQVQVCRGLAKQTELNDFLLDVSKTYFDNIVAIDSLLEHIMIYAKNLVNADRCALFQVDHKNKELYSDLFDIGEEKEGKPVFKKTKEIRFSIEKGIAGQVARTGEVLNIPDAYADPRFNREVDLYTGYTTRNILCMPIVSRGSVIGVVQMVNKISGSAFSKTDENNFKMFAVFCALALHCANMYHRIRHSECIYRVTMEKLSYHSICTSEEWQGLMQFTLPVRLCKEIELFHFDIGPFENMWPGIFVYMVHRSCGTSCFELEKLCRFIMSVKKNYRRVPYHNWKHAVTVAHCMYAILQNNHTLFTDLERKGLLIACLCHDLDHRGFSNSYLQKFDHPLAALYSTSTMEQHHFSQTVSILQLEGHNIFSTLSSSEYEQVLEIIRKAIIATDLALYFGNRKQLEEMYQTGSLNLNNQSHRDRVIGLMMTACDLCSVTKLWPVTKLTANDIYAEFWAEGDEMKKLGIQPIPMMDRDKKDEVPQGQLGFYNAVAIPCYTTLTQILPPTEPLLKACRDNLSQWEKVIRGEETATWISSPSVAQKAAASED
T1 sequence (P27815 whole entry, the tested form may be a part): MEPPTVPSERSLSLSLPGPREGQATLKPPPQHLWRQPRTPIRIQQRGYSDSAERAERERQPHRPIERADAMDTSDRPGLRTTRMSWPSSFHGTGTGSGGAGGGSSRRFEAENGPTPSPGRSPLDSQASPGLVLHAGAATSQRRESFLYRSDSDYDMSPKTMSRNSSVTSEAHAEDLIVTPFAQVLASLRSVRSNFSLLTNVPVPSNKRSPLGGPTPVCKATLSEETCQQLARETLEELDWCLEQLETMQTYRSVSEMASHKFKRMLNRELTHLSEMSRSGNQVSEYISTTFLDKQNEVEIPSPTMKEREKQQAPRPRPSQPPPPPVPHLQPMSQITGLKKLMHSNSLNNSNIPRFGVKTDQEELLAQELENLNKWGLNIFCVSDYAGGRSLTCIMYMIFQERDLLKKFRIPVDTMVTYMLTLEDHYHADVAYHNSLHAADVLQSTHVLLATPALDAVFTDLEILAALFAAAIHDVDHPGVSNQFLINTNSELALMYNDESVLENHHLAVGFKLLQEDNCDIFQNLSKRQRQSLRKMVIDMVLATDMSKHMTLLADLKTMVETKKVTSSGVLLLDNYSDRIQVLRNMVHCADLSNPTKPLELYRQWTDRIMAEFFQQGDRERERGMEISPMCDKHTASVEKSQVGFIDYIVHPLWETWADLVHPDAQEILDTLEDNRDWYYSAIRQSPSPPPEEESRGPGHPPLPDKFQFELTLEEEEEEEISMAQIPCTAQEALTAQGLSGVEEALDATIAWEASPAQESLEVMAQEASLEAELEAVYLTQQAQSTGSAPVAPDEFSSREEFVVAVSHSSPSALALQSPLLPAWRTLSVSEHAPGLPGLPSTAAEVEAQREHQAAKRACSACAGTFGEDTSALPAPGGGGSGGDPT
Sequence of Cytochrome P450 2C9 (P11712 whole entry): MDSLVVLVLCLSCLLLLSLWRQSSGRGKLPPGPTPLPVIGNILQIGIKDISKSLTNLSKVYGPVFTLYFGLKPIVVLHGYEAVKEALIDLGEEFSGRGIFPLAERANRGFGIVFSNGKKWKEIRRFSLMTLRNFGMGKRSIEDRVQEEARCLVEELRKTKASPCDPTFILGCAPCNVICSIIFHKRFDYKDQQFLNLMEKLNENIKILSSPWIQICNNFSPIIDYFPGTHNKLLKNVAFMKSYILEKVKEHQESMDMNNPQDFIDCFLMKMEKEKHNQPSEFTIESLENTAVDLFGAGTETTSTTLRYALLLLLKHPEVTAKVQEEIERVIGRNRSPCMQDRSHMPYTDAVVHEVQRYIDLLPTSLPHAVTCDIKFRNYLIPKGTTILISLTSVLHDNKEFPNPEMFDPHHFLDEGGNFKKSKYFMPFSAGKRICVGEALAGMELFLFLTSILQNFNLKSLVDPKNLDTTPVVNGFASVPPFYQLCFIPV
Sequence of 3',5'-cyclic-AMP phosphodiesterase 4B (Q07343 whole entry, the tested form may be a part): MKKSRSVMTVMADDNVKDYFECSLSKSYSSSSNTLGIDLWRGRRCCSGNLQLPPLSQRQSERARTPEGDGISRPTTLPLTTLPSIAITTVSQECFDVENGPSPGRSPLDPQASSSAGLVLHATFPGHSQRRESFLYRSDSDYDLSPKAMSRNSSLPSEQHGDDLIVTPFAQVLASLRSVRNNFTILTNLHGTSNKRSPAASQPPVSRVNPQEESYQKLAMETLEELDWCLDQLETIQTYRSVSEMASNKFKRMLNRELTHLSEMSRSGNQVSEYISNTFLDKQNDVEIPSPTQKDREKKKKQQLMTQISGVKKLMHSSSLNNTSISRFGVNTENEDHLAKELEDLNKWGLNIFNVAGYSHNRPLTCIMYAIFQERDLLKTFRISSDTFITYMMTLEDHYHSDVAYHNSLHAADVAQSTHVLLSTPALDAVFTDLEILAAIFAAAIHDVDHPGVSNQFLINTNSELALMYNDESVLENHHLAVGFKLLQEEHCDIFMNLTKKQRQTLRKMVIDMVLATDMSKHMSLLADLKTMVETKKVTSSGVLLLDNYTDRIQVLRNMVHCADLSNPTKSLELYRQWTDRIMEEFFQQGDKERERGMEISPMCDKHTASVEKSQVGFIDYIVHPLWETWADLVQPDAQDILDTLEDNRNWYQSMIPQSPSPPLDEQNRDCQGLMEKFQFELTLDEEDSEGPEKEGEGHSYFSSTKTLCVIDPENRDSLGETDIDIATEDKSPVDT
Sequence of 3',5'-cyclic-AMP phosphodiesterase 4D (Q08499 whole entry): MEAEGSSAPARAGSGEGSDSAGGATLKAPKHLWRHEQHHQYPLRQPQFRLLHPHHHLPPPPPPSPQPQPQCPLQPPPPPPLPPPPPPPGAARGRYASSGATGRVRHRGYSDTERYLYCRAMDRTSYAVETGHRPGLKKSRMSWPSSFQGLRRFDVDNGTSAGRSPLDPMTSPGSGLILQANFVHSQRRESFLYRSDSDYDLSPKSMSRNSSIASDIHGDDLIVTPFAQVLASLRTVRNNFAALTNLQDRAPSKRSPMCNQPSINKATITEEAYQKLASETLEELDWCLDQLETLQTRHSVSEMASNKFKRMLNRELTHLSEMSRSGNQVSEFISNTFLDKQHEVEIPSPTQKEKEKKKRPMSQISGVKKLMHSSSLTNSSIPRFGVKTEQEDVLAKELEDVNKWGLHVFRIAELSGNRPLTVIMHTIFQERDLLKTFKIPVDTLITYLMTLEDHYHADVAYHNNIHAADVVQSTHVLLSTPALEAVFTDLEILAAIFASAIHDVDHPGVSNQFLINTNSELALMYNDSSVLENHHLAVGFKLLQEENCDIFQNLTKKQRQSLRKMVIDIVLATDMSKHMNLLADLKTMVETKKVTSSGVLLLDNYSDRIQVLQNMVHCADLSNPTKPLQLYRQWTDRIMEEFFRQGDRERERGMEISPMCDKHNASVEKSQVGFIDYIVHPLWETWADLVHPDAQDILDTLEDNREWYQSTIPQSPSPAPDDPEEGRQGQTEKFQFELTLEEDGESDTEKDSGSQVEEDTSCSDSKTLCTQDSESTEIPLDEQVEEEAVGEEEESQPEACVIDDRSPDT
Sequence of Cytochrome P450 2D6 (P10635 whole entry): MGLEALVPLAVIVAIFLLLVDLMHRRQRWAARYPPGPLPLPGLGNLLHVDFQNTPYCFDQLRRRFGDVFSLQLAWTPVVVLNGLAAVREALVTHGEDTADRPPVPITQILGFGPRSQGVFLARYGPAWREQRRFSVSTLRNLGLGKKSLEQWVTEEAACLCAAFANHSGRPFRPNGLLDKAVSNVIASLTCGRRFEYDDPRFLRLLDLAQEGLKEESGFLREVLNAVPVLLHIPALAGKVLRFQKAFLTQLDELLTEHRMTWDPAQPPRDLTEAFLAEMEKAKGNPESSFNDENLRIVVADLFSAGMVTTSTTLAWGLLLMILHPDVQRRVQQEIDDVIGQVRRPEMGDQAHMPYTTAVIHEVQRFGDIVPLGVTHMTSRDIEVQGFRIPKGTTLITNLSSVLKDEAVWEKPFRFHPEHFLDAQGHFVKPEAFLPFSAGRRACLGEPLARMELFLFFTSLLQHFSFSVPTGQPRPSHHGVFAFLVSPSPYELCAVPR
Sequence of High affinity cGMP-specific 3',5'-cyclic phosphodiesterase 9A (O76083 whole entry, the tested form may be a part): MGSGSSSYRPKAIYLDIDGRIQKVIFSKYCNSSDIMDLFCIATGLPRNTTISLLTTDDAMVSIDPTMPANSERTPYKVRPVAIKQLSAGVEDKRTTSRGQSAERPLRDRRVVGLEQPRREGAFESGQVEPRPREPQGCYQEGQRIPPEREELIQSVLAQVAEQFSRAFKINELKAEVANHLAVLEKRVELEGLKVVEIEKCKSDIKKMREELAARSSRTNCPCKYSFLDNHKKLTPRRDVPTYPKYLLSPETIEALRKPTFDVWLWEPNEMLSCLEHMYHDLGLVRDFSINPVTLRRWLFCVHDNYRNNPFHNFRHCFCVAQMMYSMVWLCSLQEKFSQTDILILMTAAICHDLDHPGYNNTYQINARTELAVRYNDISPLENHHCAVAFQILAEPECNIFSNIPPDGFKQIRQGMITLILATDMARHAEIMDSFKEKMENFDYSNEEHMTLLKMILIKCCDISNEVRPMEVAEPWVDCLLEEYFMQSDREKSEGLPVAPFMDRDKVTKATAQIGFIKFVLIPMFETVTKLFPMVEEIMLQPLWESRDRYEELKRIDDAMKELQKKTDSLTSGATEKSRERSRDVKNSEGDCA

For O=C(O)Cc1ccc(Cc2cc(-c3cccc(Cl)c3)nc(C(F)(F)F)c2)cc1 [ZATOLMILAST], the Activity (Mus musculus) was “Active”, the remaining at 0.5 h, 1 µM [1] was 88 to 100% and the remaining at 0.5 h, 1 µM [2] was 88 to 100%. The permeability [3] was 53 ×10⁻⁶ cm/s, the fraction unbound [4] was 0.002 to 0.005 and the fraction unbound [5] was 0.002 to 0.005. For the same compound, the fraction unbound [6] was 0.002 to 0.005, the fraction unbound [7] was 0.002 to 0.005 and the IC50 (Cytochrome P450 3A4) was 15 µM. It also gave an IC50 (Cytochrome P450 2C19) of 43 µM, an IC50 (Cytochrome P450 2D6) greater than 100 µM and an IC50 (Cytochrome P450 2C9) greater than 51 µM. The “inhibition (INH)” value [8] was “Not Active”, the Kinetic_solubility [9] was 95 µM and the F [10] was 82%. For the same compound, the Cmax [11] was 153 ng/mL, the bioavailability [12] was 80 to 100% and the Activity [13] was “Non-Toxic”. For the same compound, the Activity [14] was “Non-Toxic”, the Activity [15] was “Toxic” and the Activity [16] was “Toxic”. For the same compound, the Activity [17] was “Toxic”, the Activity [18] was “Non-Toxic” and the Activity [19] was “Non-Toxic”. For the same compound, the Activity [20] was “Non-Toxic”, the Activity (Cynomolgus monkey) was “Non-Toxic” and the “inhibition (INH)” value [21] was “Not Active”. The “inhibition (INH)” value [22] was “Not Active”, the “inhibition (INH)” value [23] was “Not Active” and the “inhibition (INH)” value [24] was “Not Active”. The “inhibition (INH)” value [25] was “Not Active”, the “inhibition (INH)” value [26] was “Not Active” and the “inhibition (INH)” value [27] was “Not Active”. For the same compound, the “inhibition (INH)” value [28] was “Not Active”, the “inhibition (INH)” value [29] was “Not Active” and the “inhibition (INH)” value [30] was “Not Active”. For the same compound, the “inhibition (INH)” value [31] was “Not Active”.
